An excerpt weighted towards active compounds, which were near 1.2% of everything screened.
NSD2 HMT inh: NSD2 (human) methyltransferase inhibition | NSD2 peptide methylation, AlphaScreen, 120 min | 310,000 tested, 0.54% active | inhibition, % at 12.5 µM | O96028 | AID 743445; in the data active = inhibition above about 50%
SUMO HTRF inh: blocks human SUMOylation mediated by UBC9. AID 2006. P63279. inhibition, % at 35 µM. 290,000 tested, 0.36% active. HTRF SUMOylation assay, SAE1/SAE2 + UBC9, in vitro; in the data active = inhibition above about 50%, passing the limit was not always enough
Target sequence (P63279 whole entry, looked up): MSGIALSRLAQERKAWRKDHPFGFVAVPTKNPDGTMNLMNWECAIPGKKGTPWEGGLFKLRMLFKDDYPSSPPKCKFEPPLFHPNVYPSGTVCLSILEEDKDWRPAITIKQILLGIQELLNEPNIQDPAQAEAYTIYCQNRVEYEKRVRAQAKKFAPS
CTSL1 counter: blocks F. hepatica cathepsin L1 in PFM18AAP counter-screen | inhibition, % at 5.96 µM | AID 1906 | 300,000 tested, 0.49% active | recombinant F. hepatica cathepsin L1, Z-Leu-Arg-MCA fluorescence;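 active = inhibition above the mean of all tested compounds plus 3 SD, set per screening campaign, cut at about 17% in these data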;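 also: 0% = plate median of test compound wells and 100% = 1 µM Z-Phe-Ala-diazomethylketone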
TDP2 inh: TDP2 (human) inhibition, absorbance primary screen; inhibition, % at 12.8 µM; 370,000 tested, 0.34% active; O95551; recombinant TDP2, T5PNP hydrolysis, p-nitrophenol absorbance 415 nm;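 active = inhibition above the mean of all tested compounds plus 3 SD, set per campaign, cut at about 25% in these data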;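 also: 0% = DMSO with enzyme and 100% = buffer with substrate but no TDP2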
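System: recombinant human TDP2 / Amount: 120 nM TDP2 per well / Also added: 5 mM T5PNP chromogenic substrate / Doses: 12.8 µM single point, 1% DMSO / Incubation: 2 h at 37 °C / Detection: p-Nitrophenol epi absorbance / Evaluation: % inhibition relative to enzyme-containing and enzyme-free wells / Repeats: singlicate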
AlphaScreen art: interferes with AlphaScreen signal, flagging NSD2 false positives. shares compounds with NSD2 HMT inh. AlphaScreen artifact counterscreen, preloaded methylated H4 peptide. AC35, µM (series often up to 10 µM), without a hit: top-dose activity change, negative = signal loss. 1,500 tested, 9.4% active; call rule not given here
An asterisk follows results filed as active; . = not tested or not shown.

SMILES	NSD2 HMT inh	SUMO HTRF inh	CTSL1 counter	TDP2 inh	AlphaScreen art
Cc1cccc(C)c1-n1cccc1/C=C1/C(=N)N2C(=NC1=O)SN=C2S(C)(=O)=O	.	18	5	-12	.
CNc1ccc(Br)cc(C(=O)/C=C/c2cccc(OC)c2OC)c1=O	51*	12	1	2	-8%
Nc1nc2c(ncn2[C@@H]2O[C@H](C(=O)N[C@@H](Cc3ccccc3)C(=O)NCC3CCCCC3)[C@@H](O)[C@H]2O)c(=O)[nH]1	.	.	.	0	.
O=C1OC(c2ccc(F)cc2)=C/C1=C\c1ccc(O)cc1	0	10	6	-2	.
O=C(Cn1cnc([N+](=O)[O-])c1)Nc1ccc(Cl)cc1Cl	-5	.	.	6	.
Cc1[nH]n(-c2ccccc2)c(=O)c1C(C[N+](=O)[O-])c1ccc(Cl)cc1 (configuration not stated)	100*	9	1	27*	0%
O=C(O)C1Nc2c(O)cc(Cl)c([N+](=O)[O-])c2C2C=CCC12 (configuration not stated)	.	99*	2	17	.
